In ChEMBL document CHEMBL1127560, “Tyrosine kinase inhibitors. 3. Structure-activity relationships for inhibition of protein tyrosine kinases by nuclear-substituted derivatives of 2,2'-dithiobis(1-methyl-N-phenyl-1H-indole-3-carboxamide)” (J Med Chem, 1994):

Legend:
[1] = target: Epidermal growth factor receptor (Homo sapiens, UniProt P00533); test: Inhibition of tyrosine phosphorylation activity of the epidermal growth factor receptor (EGFR) tyrosine kinase from human A-431 carcinoma cell-shed membrane vesicles
A-431 = test: Inhibition of A431 human epidermoid carcinoma cell proliferation; type: functional, cell-based
Summary of the method: (§1)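 Cells kept in dMEM/F12 (50:50) with 10% fetal bovine serum. 2 × 10⁴ cells were seeded into wells holding compound dilutions in DMSO and exposed for 72 h at 37 °C under 5% CO₂. Growth was read by electronic cell count. IC50 is the concentration giving 50% growth inhibition, as the mean of two separate duplicate determinations.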

[2] = target: Epidermal growth factor receptor (Mus musculus, UniProt Q01279); test: Inhibition of epidermal growth factor receptor (EGFR-mediated tyrosine autophosphorylation in mouse fibroblasts.
Summary of the method: (§2)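 Confluent Swiss 3T3 fibroblasts were pretreated 2 h with graded compound concentrations, then stimulated 5 min with EGF or PDGF. Monolayers were lysed in boiling Laemmli buffer and resolved on 4–20% SDS gels. Blots were probed with antiphosphotyrosine antibody (1 μg/mL) and [¹²⁵I]protein A, and receptor autophosphorylation was quantified by densitometry. IC50 is 50% inhibition of autophosphorylation.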

KG-1 = test: Inhibition of kg1A acute myelogenous leukemia cell proliferation; type: functional, cell-based; conditions: Homo sapiens; summary of the method: as §1
K562 = test: Inhibition of K562 chronic myelogenous leukemia cell proliferation; type: functional, cell-based; conditions: Homo sapiens; summary of the method: as §1
[3] = target: Platelet-derived growth factor receptor (Mus musculus, UniProt P05622+P26618); test: Inhibition of PDGF receptor autophosphorylation in mouse fibroblasts; type: protein-complex assay; summary of the method: as §2
Swiss 3T3 (Mus musculus) = test: Inhibition of Swiss 3T3 Mouse fibroblast proliferation

Epidermal growth factor receptor (Homo sapiens, UniProt P00533), sequence (P00533 whole entry): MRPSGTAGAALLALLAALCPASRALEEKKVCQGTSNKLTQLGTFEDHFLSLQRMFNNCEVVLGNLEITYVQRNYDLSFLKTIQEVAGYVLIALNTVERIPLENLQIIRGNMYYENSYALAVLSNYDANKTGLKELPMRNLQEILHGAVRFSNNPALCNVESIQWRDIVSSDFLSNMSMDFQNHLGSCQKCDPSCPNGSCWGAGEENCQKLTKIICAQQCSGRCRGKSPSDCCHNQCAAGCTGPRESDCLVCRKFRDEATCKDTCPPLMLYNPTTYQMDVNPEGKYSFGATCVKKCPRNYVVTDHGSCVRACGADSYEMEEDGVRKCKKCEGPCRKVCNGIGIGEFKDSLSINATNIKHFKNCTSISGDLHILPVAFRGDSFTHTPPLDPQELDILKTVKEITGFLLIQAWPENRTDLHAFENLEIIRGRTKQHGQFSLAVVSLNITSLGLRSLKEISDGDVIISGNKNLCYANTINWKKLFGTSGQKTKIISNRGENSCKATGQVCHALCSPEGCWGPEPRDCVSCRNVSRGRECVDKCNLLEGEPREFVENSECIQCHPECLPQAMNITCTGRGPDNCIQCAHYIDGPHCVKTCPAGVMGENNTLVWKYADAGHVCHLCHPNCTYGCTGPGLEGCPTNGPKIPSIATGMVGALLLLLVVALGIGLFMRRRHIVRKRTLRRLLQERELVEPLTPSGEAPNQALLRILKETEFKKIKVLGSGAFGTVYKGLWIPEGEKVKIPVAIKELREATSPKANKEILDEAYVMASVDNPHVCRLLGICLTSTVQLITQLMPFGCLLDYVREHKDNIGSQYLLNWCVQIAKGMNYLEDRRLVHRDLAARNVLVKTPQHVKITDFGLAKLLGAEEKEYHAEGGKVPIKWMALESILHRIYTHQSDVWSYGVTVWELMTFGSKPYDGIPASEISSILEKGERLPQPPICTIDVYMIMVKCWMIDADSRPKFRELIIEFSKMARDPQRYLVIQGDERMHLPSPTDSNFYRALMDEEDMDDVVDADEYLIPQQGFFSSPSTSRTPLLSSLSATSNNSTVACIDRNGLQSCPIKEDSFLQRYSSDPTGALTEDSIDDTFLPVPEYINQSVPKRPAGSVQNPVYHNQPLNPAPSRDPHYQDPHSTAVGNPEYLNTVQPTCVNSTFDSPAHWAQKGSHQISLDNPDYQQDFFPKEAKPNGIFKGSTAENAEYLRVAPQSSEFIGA
Epidermal growth factor receptor (Mus musculus, UniProt Q01279), sequence (Q01279 whole entry): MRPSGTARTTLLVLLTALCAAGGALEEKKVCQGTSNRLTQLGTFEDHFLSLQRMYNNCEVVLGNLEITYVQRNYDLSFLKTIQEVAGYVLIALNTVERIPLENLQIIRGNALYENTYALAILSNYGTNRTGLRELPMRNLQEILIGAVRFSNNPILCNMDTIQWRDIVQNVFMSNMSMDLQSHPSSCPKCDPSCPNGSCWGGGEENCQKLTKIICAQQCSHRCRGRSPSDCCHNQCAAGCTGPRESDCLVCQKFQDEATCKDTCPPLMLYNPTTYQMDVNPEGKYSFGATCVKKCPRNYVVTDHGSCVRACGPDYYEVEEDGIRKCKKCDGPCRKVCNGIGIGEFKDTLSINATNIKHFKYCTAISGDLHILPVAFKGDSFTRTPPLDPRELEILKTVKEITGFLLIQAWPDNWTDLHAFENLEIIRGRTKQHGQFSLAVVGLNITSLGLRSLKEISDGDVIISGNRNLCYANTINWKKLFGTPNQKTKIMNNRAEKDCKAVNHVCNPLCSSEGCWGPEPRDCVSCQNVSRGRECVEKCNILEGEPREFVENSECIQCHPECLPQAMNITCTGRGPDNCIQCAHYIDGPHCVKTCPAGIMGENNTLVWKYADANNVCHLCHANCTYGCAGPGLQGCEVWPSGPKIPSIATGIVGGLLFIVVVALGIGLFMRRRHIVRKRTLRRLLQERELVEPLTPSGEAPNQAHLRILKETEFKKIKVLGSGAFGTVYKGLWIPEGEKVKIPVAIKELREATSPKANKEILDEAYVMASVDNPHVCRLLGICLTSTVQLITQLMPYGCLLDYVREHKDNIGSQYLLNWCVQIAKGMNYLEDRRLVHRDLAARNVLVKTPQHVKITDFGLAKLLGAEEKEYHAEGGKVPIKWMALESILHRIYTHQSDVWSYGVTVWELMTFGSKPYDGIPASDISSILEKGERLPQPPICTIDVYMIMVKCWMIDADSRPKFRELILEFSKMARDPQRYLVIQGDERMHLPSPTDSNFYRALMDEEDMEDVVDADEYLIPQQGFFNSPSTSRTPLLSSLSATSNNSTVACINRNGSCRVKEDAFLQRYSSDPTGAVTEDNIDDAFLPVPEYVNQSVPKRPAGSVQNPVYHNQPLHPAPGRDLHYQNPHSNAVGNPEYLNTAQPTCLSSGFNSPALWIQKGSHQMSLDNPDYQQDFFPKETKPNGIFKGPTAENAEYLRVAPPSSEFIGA

Row | Structure (SMILES) | IC50 [1] [µM] | IC50 (Swiss 3T3 (Mus musculus)) [µM] | further results
1 | CN1C(=S)C(C(=O)Nc2ccccc2)c2ccccc21 (centres undefined) | – | 64 | IC50 (A-431): 15 µM; IC50 [2]: > 100 µM; IC50 (KG-1): 38 µM; IC50 (K562): 32 µM; IC50 [3]: 17 µM
2 | Cn1c(SSc2c(C(=O)Nc3ccccc3)c3cccnc3n2C)c(C(=O)Nc2ccccc2)c2cccnc21 | – | 10 | IC50 [2]: > 25 µM; IC50 [3]: > 25 µM
3 | CN1C(=S)C(C(=O)Nc2ccccc2)c2cc(Cl)ccc21 (centres undefined) | > 100 | – | –
4 | Cn1c(SSc2ccccc2)c(C(=O)Nc2ccccc2)c2ccccc21 | > 100 | – | –
5 | Cn1c(SSc2c(C(=O)Nc3ccccc3)c3cc([N+](=O)[O-])ccc3n2C)c(C(=O)Nc2ccccc2)c2cc([N+](=O)[O-])ccc21 | 5 | – | –
6 | CN1C(=S)C(C(=O)Nc2ccccc2)c2cccnc21 (centres undefined) | > 100 | – | –
7 | CSc1c(C(=O)Nc2ccccc2)c2ccccc2n1C | > 100 | – | –
8 | COc1ccc2c(c1)c(C(=O)Nc1ccccc1)c(SSc1c(C(=O)Nc3ccccc3)c3cc(OC)ccc3n1C)n2C | > 100 | 20 | –
9 | COc1cccc2c(C(=O)Nc3ccccc3)c(SSc3c(C(=O)Nc4ccccc4)c4cccc(OC)c4n3C)n(C)c12 | – | 24 | IC50 [2]: > 100 µM; IC50 [3]: > 100 µM
10 | CC(=O)Oc1cccc2c1c(C(=O)Nc1ccccc1)c(SSc1c(C(=O)Nc3ccccc3)c3c(OC(C)=O)cccc3n1C)n2C | 20 | – | –
11 | CC(=O)Oc1ccc2c(C(=O)Nc3ccccc3)c(SSc3c(C(=O)Nc4ccccc4)c4ccc(OC(C)=O)cc4n3C)n(C)c2c1 | > 100 | – | –
12 | Cn1c(SSCc2ccccc2)c(C(=O)Nc2ccccc2)c2ccccc21 | > 100 | – | –
13 | COc1ccc2c(C(=O)Nc3ccccc3)c(SSc3c(C(=O)Nc4ccccc4)c4ccc(OC)cc4n3C)n(C)c2c1 | – | 17 | IC50 [3]: > 100 µM
14 | Cn1c(SSc2c(C(=O)Nc3ccccc3)c3cc(C(F)(F)F)ccc3n2C)c(C(=O)Nc2ccccc2)c2cc(C(F)(F)F)ccc21 | > 100 | – | –
15 | CN1C(=S)C(C)(C(=O)Nc2ccccc2)c2ccccc21 (centres undefined) | > 100 | – | –

More lines, main results first:

Row | IC50 [1] [µM] | Structure (SMILES) | IC50 (Swiss 3T3 (Mus musculus)) [µM] | further results
16 | 100 | Cn1c(SSc2c(C(=O)Nc3ccccc3)c3c(Cl)cccc3n2C)c(C(=O)Nc2ccccc2)c2c(Cl)cccc21 | – | –
17 | 100 | Cn1c(SSc2c(C(=O)Nc3ccccc3)c3cccc(O)c3n2C)c(C(=O)Nc2ccccc2)c2cccc(O)c21 | – | –
18 | 9.9 | CC(=O)Oc1cccc2c(C(=O)Nc3ccccc3)c(SSc3c(C(=O)Nc4ccccc4)c4cccc(OC(C)=O)c4n3C)n(C)c12 | – | –
19 | > 100 | Cc1cccc2c(C(=O)Nc3ccccc3)c(SSc3c(C(=O)Nc4ccccc4)c4cccc(C)c4n3C)n(C)c12 | – | –
20 | > 100 | Cc1ccc2c(C(=O)Nc3ccccc3)c(SSc3c(C(=O)Nc4ccccc4)c4ccc(C)cc4n3C)n(C)c2c1 | 96 | –
21 | > 100 | Cc1cccc2c1c(C(=O)Nc1ccccc1)c(SSc1c(C(=O)Nc3ccccc3)c3c(C)cccc3n1C)n2C | 4 | –
22 | 40.5 | Cn1c(SSc2c(C(=O)Nc3ccccc3)c3cc(O)ccc3n2C)c(C(=O)Nc2ccccc2)c2cc(O)ccc21 | – | –
23 | > 100 | Cn1c(SSc2c(C(=O)Nc3ccccc3)c3cccc(Cl)c3n2C)c(C(=O)Nc2ccccc2)c2cccc(Cl)c21 | – | –
24 | > 100 | Cc1ccc2c(c1)c(C(=O)Nc1ccccc1)c(SSc1c(C(=O)Nc3ccccc3)c3cc(C)ccc3n1C)n2C | 22 | –
25 | > 100 | Cn1c(SSc2c(C(=O)Nc3ccccc3)c3cc(F)ccc3n2C)c(C(=O)Nc2ccccc2)c2cc(F)ccc21 | – | –
26 | 10 | Cn1c(SSc2c(C(=O)Nc3ccccc3)c3ccccc3n2C)c(C(=O)Nc2ccccc2)c2ccccc21 | 12 | IC50 (A-431): 14 µM; IC50 [2]: > 100 µM; IC50 (KG-1): 12 µM; IC50 (K562): 18 µM; IC50 [3]: > 100 µM
27 | > 100 | COc1cccc2c1c(C(=O)Nc1ccccc1)c(SSc1c(C(=O)Nc3ccccc3)c3c(OC)cccc3n1C)n2C | 1.9 | –
28 | > 100 | Cn1c(SSc2c(C(=O)Nc3ccccc3)c3ccc(Cl)cc3n2C)c(C(=O)Nc2ccccc2)c2ccc(Cl)cc21 | – | –
